Holding throughout (type): functional
Assay [1] has as its system Staphylococcus aureus. The assay is described as follows: Antibacterial activity against Staphylococcus aureus XU21 by broth microdilution method. Put shortly:
(§1)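 Broth microdilution MICs per CLSI M07-A8 and M100-S20, run side by side on clinical MRSA isolate M05/0060, its plasmid-cured derivative M05/0060-C1, plasmid-free novobiocin-resistant recipient XU21 and transconjugant XU21-T1. Curing was by five serial 24 h passages in BHI broth at 43°C, 200 rpm. Transconjugants came from filter mating, selected on BHI agar with novobiocin 100 µg/ml plus chloramphenicol 30 µg/ml.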

Assay [2] deals with Staphylococcus aureus. Briefly: Antibacterial activity against pSCFS7-deficient methicillin-resistant Staphylococcus aureus M05/0060-C1 by broth microdilution method. In a few lines:
as §1

For assay [3], the system named is Staphylococcus aureus. The assay is described as follows: Antibacterial activity against methicillin-resistant Staphylococcus aureus M05/0060 harboring cfr-encoding conjugative pSCFS7 and fexA by broth microdilution method. Put shortly: as §1
Assay [4] relates to Staphylococcus aureus. Briefly: Antibacterial activity against Staphylococcus aureus XU21-T1 harboring cfr-encoding conjugative pSCFS7 and fexA by broth microdilution method. In a few lines: as §1

≈ marks a conversion by molar mass, not a printed value.

Take `O=C(N[C@H](CO)[C@H](O)c1ccc([N+](=O)[O-])cc1)C(Cl)Cl` [CHLORAMPHENICOL]: the MIC was found to be 8 µg/mL (≈ 24.8 µM) in assay [1], 8 µg/mL (≈ 24.8 µM) in assay [2], 256 µg/mL (≈ 792 µM) in assay [3] and 128 µg/mL (≈ 396 µM) in assay [4].
Take `CCC[C@@H]1C[C@@H](C(=O)N[C@@H]([C@H]2O[C@H](SC)[C@H](O)[C@@H](O)[C@H]2O)[C@H](C)Cl)N(C)C1` [CLINDAMYCIN]: the MIC in assay [1] was 0.25 µg/mL (≈ 0.588 µM); in assay [2], 0.25 µg/mL (≈ 0.588 µM); in assay [3] it was no less than 128 µg/mL; in assay [4], no less than 128 µg/mL.
Regarding `CC[C@H]1OC(=O)[C@H](C)[C@@H](O[C@H]2C[C@@](C)(OC)[C@@H](O)[C@H](C)O2)[C@H](C)[C@@H](O[C@@H]2O[C@H](C)C[C@H](N(C)C)[C@H]2O)[C@](C)(O)C[C@@H](C)C(=O)[C@H](C)[C@@H](O)[C@]1(C)O` [ERYTHROMYCIN], the MIC in assay [1] was 0.5 µg/mL (≈ 0.681 µM); in assay [2] it was no less than 64 µg/mL; in assay [3], no less than 64 µg/mL; in assay [4], 0.5 µg/mL (≈ 0.681 µM).
On to `CS(=O)(=O)c1ccc([C@@H](O)[C@@H](CF)NC(=O)C(Cl)Cl)cc1` [FLORFENICOL], for which the MIC in assay [1] stood at 4 µg/mL (≈ 11.2 µM); in assay [2], 4 µg/mL (≈ 11.2 µM); in assay [3] it was 256 µg/mL (≈ 715 µM); in assay [4] it was 256 µg/mL (≈ 715 µM).
Turning to `CC(=O)NC[C@H]1CN(c2ccc(N3CCOCC3)c(F)c2)C(=O)O1` [LINEZOLID], the figures for the MIC in assay [1], in assay [2] and in assay [3] were 1 µg/mL (≈ 2.96 µM), 1 µg/mL (≈ 2.96 µM) and 8 µg/mL (≈ 23.7 µM), respectively.
Consider `Cc1onc(-c2ccccc2)c1C(=O)N[C@@H]1C(=O)N2[C@@H]1SC(C)(C)[C@@H]2C(=O)O` [OXACILLIN], for which the minimal inhibitory concentration (MIC) was 0.12 µg/mL (≈ 0.299 µM) in assay [1], no less than 32 µg/mL in assay [2], no less than 32 µg/mL in assay [3] and 0.12 µg/mL (≈ 0.299 µM) in assay [4].
Regarding `C=C[C@]1(C)C[C@@H](OC(=O)CSCCN(CC)CC)[C@]2(C)[C@H](C)CC[C@]3(CCC(=O)[C@H]32)[C@@H](C)[C@@H]1O` [TIAMULIN], the MIC in assay [1] was 1 µg/mL (≈ 2.03 µM); in assay [2] it was 1 µg/mL (≈ 2.03 µM); in assay [3] it was no less than 128 µg/mL; in assay [4], no less than 128 µg/mL.
For `CC1=C\[C@@H](O)CC(=O)Cc2nc(co2)C(=O)N2CCC=C2C(=O)O[C@H](C(C)C)[C@H](C)/C=C/C(=O)NC\C=C\1` [VIRGINIAMYCIN FACTOR M1], the MIC in assay [1] worked out at 1 µg/mL (≈ 1.9 µM); in assay [2], 1 µg/mL (≈ 1.9 µM); in assay [3] it was 32 µg/mL (≈ 60.9 µM); in assay [4] it was 32 µg/mL (≈ 60.9 µM).

The record behind these values is ChEMBL document CHEMBL1687819, “Identification and characterization of the multidrug resistance gene cfr in a Panton-Valentine leukocidin-positive sequence type 8 methicillin-resistant Staphylococcus aureus IVa (USA300) isolate” (2010).
